Reference: ChEMBL document CHEMBL3102784, “Salicylanilide diethyl phosphates: synthesis, antimicrobial activity and cytotoxicity” (Bioorg Med Chem, 2014)
Converted amounts (≈) assume the structure as drawn.

Experiments:
Format in all cases: functional
[1] = system: Mycobacterium tuberculosis; experiment: Antimycobacterial activity against isoniazid, rifamycin, streptomycin, ethambutol and ofloxacin, clofazimine-resistant Mycobacterium tuberculosis Praha 4 after 21 days; settings: Praha 4, 504 h
Outline: (§1)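 Drug-resistant M. tuberculosis strains (MDR, one XDR), inoculum dilution 10^3. MIC by micromethod in Šula's semisynthetic medium at 37 °C, compounds in DMSO, concentration series as for the drug-susceptible strain. Read after 14 and 21 days.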

[2] = system: Mycobacterium tuberculosis; experiment: Antimycobacterial activity against isoniazid, rifamycin, streptomycin, ethambutol and ofloxacin, clofazimine-resistant Mycobacterium tuberculosis Praha 4 after 14 days; settings: Praha 4, 336 h; outline: as §1
[3] = system: Mycobacterium tuberculosis; experiment: Antimycobacterial activity against isoniazid, rifamycin, streptomycin, ethambutol, clofazimine, ofloxacin, gentamicin and amikacin-resistant Mycobacterium tuberculosis Praha 131 after 21 days; settings: Praha 131, 504 h; outline: as §1
[4] = system: Mycobacterium tuberculosis; experiment: Antimycobacterial activity against isoniazid, rifamycin, streptomycin, ethambutol, clofazimine, ofloxacin, gentamicin and amikacin-resistant Mycobacterium tuberculosis Praha 131 after 14 days; settings: Praha 131, 336 h; outline: as §1
[5] = system: Mycobacterium tuberculosis; experiment: Antimycobacterial activity against isoniazid, rifamycin, streptomycin, ethambutol and clofazimine-resistant Mycobacterium tuberculosis Praha 1 after 21 days; settings: Praha 1, 504 h; outline: as §1
[6] = system: Mycobacterium tuberculosis; experiment: Antimycobacterial activity against isoniazid, rifamycin, streptomycin, ethambutol and clofazimine-resistant Mycobacterium tuberculosis Praha 1 after 14 days; settings: Praha 1, 336 h; outline: as §1
[7] = system: Mycobacterium tuberculosis; experiment: Antimycobacterial activity against isoniazid, rifamycin and streptomycin-resistant Mycobacterium tuberculosis 9449/2006 after 21 days; settings: 9449/2006, 504 h; outline: as §1
[8] = system: Mycobacterium tuberculosis; experiment: Antimycobacterial activity against isoniazid, rifamycin and streptomycin-resistant Mycobacterium tuberculosis 9449/2006 after 14 days; settings: 9449/2006, 336 h; outline: as §1
[9] = system: Mycobacterium tuberculosis; experiment: Antimycobacterial activity against isoniazid, rifampicin, rifabutin, streptomycin and ethambutol-resistant Mycobacterium tuberculosis 234/2005 after 21 days; settings: 234/2005, 504 h; outline: as §1
[10] = system: Mycobacterium tuberculosis; experiment: Antimycobacterial activity against isoniazid, rifampicin, rifabutin, streptomycin and ethambutol-resistant Mycobacterium tuberculosis 234/2005 after 14 days; settings: 234/2005, 336 h; outline: as §1

| Structure (SMILES) | MIC [1] [µM] | MIC [2] [µM] | MIC [3] [µM] | MIC [4] [µM] | MIC [5] [µM] | MIC [6] [µM] | MIC [7] [µM] | MIC [8] [µM] | MIC [9] [µM] | MIC [10] [µM] |
| --- | --- | --- | --- | --- | --- | --- | --- | --- | --- | --- |
| CCOP(=O)(OCC)Oc1ccc(Cl)cc1C(=O)Nc1ccc(C(F)(F)F)cc1 | 1 (≈ 0.452 µg/mL) | 1 (≈ 0.452 µg/mL) | 1 (≈ 0.452 µg/mL) | 1 (≈ 0.452 µg/mL) | 1 (≈ 0.452 µg/mL) | 1 (≈ 0.452 µg/mL) | 1 (≈ 0.452 µg/mL) | 1 (≈ 0.452 µg/mL) | 1 (≈ 0.452 µg/mL) | 1 (≈ 0.452 µg/mL) |
| CCOP(=O)(OCC)Oc1ccc(Br)cc1C(=O)Nc1ccc(Cl)c(Cl)c1 | 1 (≈ 0.497 µg/mL) | 1 (≈ 0.497 µg/mL) | 1 (≈ 0.497 µg/mL) | 1 (≈ 0.497 µg/mL) | 1 (≈ 0.497 µg/mL) | 1 (≈ 0.497 µg/mL) | 1 (≈ 0.497 µg/mL) | 1 (≈ 0.497 µg/mL) | 1 (≈ 0.497 µg/mL) | 1 (≈ 0.497 µg/mL) |
| NNC(=O)c1ccncc1 [ISONIAZID] | 16 (≈ 2.19 µg/mL) | 16 (≈ 2.19 µg/mL) | 16 (≈ 2.19 µg/mL) | 16 (≈ 2.19 µg/mL) | 16 (≈ 2.19 µg/mL) | 16 (≈ 2.19 µg/mL) | 16 (≈ 2.19 µg/mL) | 16 (≈ 2.19 µg/mL) | 16 (≈ 2.19 µg/mL) | 16 (≈ 2.19 µg/mL) |
| CCOP(=O)(OCC)Oc1ccc(Cl)cc1C(=O)Nc1ccc(Cl)c(Cl)c1 | 1 (≈ 0.453 µg/mL) | 1 (≈ 0.453 µg/mL) | 1 (≈ 0.453 µg/mL) | 1 (≈ 0.453 µg/mL) | 1 (≈ 0.453 µg/mL) | 1 (≈ 0.453 µg/mL) | 1 (≈ 0.453 µg/mL) | 1 (≈ 0.453 µg/mL) | 1 (≈ 0.453 µg/mL) | 1 (≈ 0.453 µg/mL) |
| CCOP(=O)(OCC)Oc1cc(Cl)ccc1C(=O)Nc1ccc(C(F)(F)F)cc1 | 1 (≈ 0.452 µg/mL) | 1 (≈ 0.452 µg/mL) | 1 (≈ 0.452 µg/mL) | 1 (≈ 0.452 µg/mL) | 1 (≈ 0.452 µg/mL) | 1 (≈ 0.452 µg/mL) | 1 (≈ 0.452 µg/mL) | 1 (≈ 0.452 µg/mL) | 1 (≈ 0.452 µg/mL) | 1 (≈ 0.452 µg/mL) |
| CCOP(=O)(OCC)Oc1ccc(Br)cc1C(=O)Nc1ccc(C(F)(F)F)cc1 | 1 (≈ 0.496 µg/mL) | 1 (≈ 0.496 µg/mL) | 1 (≈ 0.496 µg/mL) | 1 (≈ 0.496 µg/mL) | 1 (≈ 0.496 µg/mL) | 1 (≈ 0.496 µg/mL) | 1 (≈ 0.496 µg/mL) | 1 (≈ 0.496 µg/mL) | 1 (≈ 0.496 µg/mL) | 1 (≈ 0.496 µg/mL) |
